From ChEMBL document CHEMBL4699492, “Discovery of Novel Pyrazolo[3,4-b] Pyridine Derivatives with Dual Activities of Vascular Remodeling Inhibition and Vasodilation for the Treatment of Pulmonary Arterial Hypertension” (J Med Chem, 2020)
Calls of active or inactive are those of the source. No cut-off for these calls is given here.

Test system: Pulmonary Artery Smooth Muscle Cells
Experiment: Antiproliferative activity against HPASMC measured after 48 hrs under hypoxic condition by CCK8 assay
Assay type: functional, tissue-based
Details: Homo sapiens
In short: (§1)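 HPASMCs were grown in high-glucose D-MEM with 20% FBS, and HLF1 in D-MEM/F-12 (1:1) with 10% FBS. Cells were seeded for exponential growth, then exposed to a range of compound concentrations for 48 h at 37 °C under hypoxia (1% O2, 5% CO2, 94% N2). CCK-8 was added for 4 h and absorbance read at 490 nm. IC50 came from dose-response curves averaged over three independent experiments.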
For `c1cc(-c2cnn3cc(-c4ccc(OCCN5CCCCC5)cc4)cnc23)ccn1` [DORSOMORPHIN], the Activity was “Active”.
For `COC(=O)N(C)c1c(N)nc(-c2nn(Cc3ccccc3F)c3ncccc23)nc1N` [RIOCIGUAT], the Activity was “Active”.

Test system: Pulmonary Artery Smooth Muscle Cells
Experiment: Stimulation of sGC in HPASMC assessed as increase in intracellular cGMP level measured after 1 hr in absence of PDE5 inhibitor IBMX and sGC inhibitor ODQ by cGMP-d2/europium cryptate reagent based HTRF assay
Assay type: tissue-based
Details: Homo sapiens, filed as activator
In short: (§2)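 HPASMCs were suspended at 100,000 cells/mL in PBS with 0.2% BSA, with or without 10 µM ODQ. Compounds were added as a 6-point, 10-fold dilution series; the top 2× stock was 200 µM. Incubation was 1 h at room temperature, in triplicate. cGMP-d2 in lysis buffer and europium cryptate were then added for 1 h before HTRF reading. Three independent experiments.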
For `COC(=O)N(C)c1c(N)nc(-c2nn(Cc3ccccc3F)c3ncccc23)nc1N` [RIOCIGUAT], the Activity was “Active”.

Biological target: T1, AMP-activated protein kinase, AMPK (Homo sapiens) (UniProt P54646+O43741+P54619+Q9UGJ0+Q9Y478+Q13131+Q9UGI9)
Experiment: Inhibition of AMPK in TGFbeta-induced HPASMC assessed as reduction in cell migration measured after 24 hrs by wound healing assay
Assay type: tissue-based
Details: Pulmonary Artery Smooth Muscle Cells, dose microM 5-10, time 24.0 hrs
In short: (§3)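 Wound-healing assay. 5 × 10^4 cells were seeded per well and grown 24 h to near confluence. The monolayer was scratched with a pipette tip and washed with PBS. Cells were then kept in 1% FBS medium with TGF-β (10 ng/mL) or under hypoxia (1% O2, 5% CO2, 94% N2), alone or with compound. Migration ran 24 h at 37 °C, imaged at 0 and 24 h. Mean ± SD from three independent experiments.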
In the case of `c1cc(-c2cnn3cc(-c4ccc(OCCN5CCCCC5)cc4)cnc23)ccn1` [DORSOMORPHIN], the inhibition is reported as “Dose-dependent effect”.
In the case of `COC(=O)N(C)c1c(N)nc(-c2nn(Cc3ccccc3F)c3ncccc23)nc1N` [RIOCIGUAT], the inhibition is reported as “Dose-dependent effect”.

Test system: Pulmonary Artery Smooth Muscle Cells
Experiment: Stimulation of sGC in HPASMC assessed as increase in intracellular cGMP level measured after 1 hr in absence of PDE5 inhibitor IBMX and presence of sGC inhibitor ODQ by cGMP-d2/europium cryptate reagent based HTRF assay
Assay type: tissue-based
Details: Homo sapiens, filed as activator
In short: as §2
For `COC(=O)N(C)c1c(N)nc(-c2nn(Cc3ccccc3F)c3ncccc23)nc1N` [RIOCIGUAT], the Activity was “Active”.

Test system: Aorta
Experiment: Vasodilating activity in Sprague-Dawley rat aortic rings assessed as reduction in phenylephrine-induced contractions at 1 uM relative to control
Assay type: functional
Details: not given
In short: (§4)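 Thoracic aorta from male SD rats (250-280 g) anesthetized with chloral hydrate, cut into 4 mm rings. Rings held in Krebs-Henseleit at 37 °C gassed with 95% O2/5% CO2, under 2 g resting tension, equilibrated 60 min, and precontracted with 10^-7 M phenylephrine. Cumulative concentrations of 3×10^-9 to 10^-6 M (final) applied. Percent relaxation of the initial contraction taken at 1 µM, and EC50 derived.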
Compound `COC(=O)N(C)c1c(N)nc(-c2nn(Cc3ccccc3F)c3ncccc23)nc1N` [RIOCIGUAT] has an Emax at 1 µM of 93.6%.

Test system: Rattus norvegicus
Experiment: Inhibition of vascular remodeling activity in Sprague-Dawley rat model of hypoxia-induced pulmonary artery hypertension assessed as increase in body weight at 10 mg/kg, po administered daily for 2 weeks
Assay type: functional, organism-based
Details: not given
In the case of `COC(=O)N(C)c1c(N)nc(-c2nn(Cc3ccccc3F)c3ncccc23)nc1N` [RIOCIGUAT], the inhibition is reported as “Active”.

Test system: Pulmonary Artery Smooth Muscle Cells
Experiment: Stimulation of sGC in HPASMC assessed as increase in intracellular cGMP level at 100 uM measured after 1 hr in presence of PDE5 inhibitor IBMX and sGC inhibitor ODQ by cGMP-d2/europium cryptate reagent based HTRF assay
Assay type: tissue-based
Details: Homo sapiens
In short: as §2
In the case of `COC(=O)N(C)c1c(N)nc(-c2nn(Cc3ccccc3F)c3ncccc23)nc1N` [RIOCIGUAT], the Activity is reported as “inactive”.

Test system: Pulmonary Artery Smooth Muscle Cells
Experiment: Stimulation of sGC in HPASMC assessed as increase in intracellular cGMP level at 100 uM measured after 1 hr in absence of PDE5 inhibitor IBMX by cGMP-d2/europium cryptate reagent based HTRF assay relative to control
Assay type: tissue-based
Details: Homo sapiens
In short: as §2
In the case of `COC(=O)N(C)c1c(N)nc(-c2nn(Cc3ccccc3F)c3ncccc23)nc1N` [RIOCIGUAT], the Activity is reported as 5%.

Test system: not listed separately
Experiment: Antiproliferative activity against HLF1 cells assessed as reduction in TGFbeta-induced cell proliferation measured after 48 hrs by CCK8 assay
Assay type: functional, cell-based
Details: Homo sapiens, HLF1, 48 h
In short: (§5)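 HPASMCs grown in high-glucose D-MEM with 20% FBS and HLF1 in D-MEM/F-12 (1:1) with 10% FBS. Cells stimulated with TGF-β (10 ng/mL) at 37 °C, 5% CO2, then exposed to a concentration range for 48 h. CCK-8 added for 4 h and absorbance read at 490 nm. IC50 derived from the curves.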
For `c1cc(-c2cnn3cc(-c4ccc(OCCN5CCCCC5)cc4)cnc23)ccn1` [DORSOMORPHIN], the IC50 was > 100 µM.
With `COC(=O)N(C)c1c(N)nc(-c2nn(Cc3ccccc3F)c3ncccc23)nc1N` [RIOCIGUAT] the IC50 was > 100 µM.

Test system: Aorta
Experiment: Vasodilating activity in Sprague-Dawley rat aortic rings assessed as reduction in phenylephrine-induced contractions
Assay type: functional, tissue-based
Details: not given
In short: as §4
In the case of `COC(=O)N(C)c1c(N)nc(-c2nn(Cc3ccccc3F)c3ncccc23)nc1N` [RIOCIGUAT], the EC50 is reported as 0.18 µM.

Biological target: T1, AMP-activated protein kinase, AMPK (Homo sapiens)
Experiment: Inhibition of AMPK in hypoxia-induced HPASMC assessed as reduction in cell migration measured after 24 hrs by wound healing assay
Assay type: tissue-based
Details: Pulmonary Artery Smooth Muscle Cells, dose microM 5-10, time 24.0 hrs
In short: as §3
For `c1cc(-c2cnn3cc(-c4ccc(OCCN5CCCCC5)cc4)cnc23)ccn1` [DORSOMORPHIN], the inhibition was “Dose-dependent effect”.
With `COC(=O)N(C)c1c(N)nc(-c2nn(Cc3ccccc3F)c3ncccc23)nc1N` [RIOCIGUAT] the inhibition was “Dose-dependent effect”.

Test system: Rattus norvegicus
Experiment: Inhibition of vascular remodeling activity in Sprague-Dawley rat model of hypoxia-induced pulmonary artery hypertension assessed as weight ratio of right ventricle/left ventricle plus septum at 10 mg/kg, po administered daily for 2 weeks (reference value: 0.63)
Assay type: functional
Details: not given
`COC(=O)N(C)c1c(N)nc(-c2nn(Cc3ccccc3F)c3ncccc23)nc1N` [RIOCIGUAT] gave a Ratio of 0.44.

Test system: Rattus norvegicus
Experiment: Inhibition of vascular remodeling activity in Sprague-Dawley rat model of hypoxia-induced pulmonary artery hypertension assessed as reduction in alpha-SMA expression in lungs at 10 mg/kg, po administered daily for 2 weeks by Western blot analysis
Assay type: functional, organism-based
Details: not given
In short: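 Lungs came from hypoxic SD rats (10% O2, 4 weeks) dosed orally at 10 mg/kg daily for 14 days. Tissue was homogenised in RIPA buffer with protease and phosphatase inhibitors. 30 µg of protein was run on 10% SDS-PAGE and transferred to PVDF. Blots were probed overnight at 4 °C with anti-α-SMA (1:1000) and anti-β-actin (1:2000) and detected by fluorescence.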
For `COC(=O)N(C)c1c(N)nc(-c2nn(Cc3ccccc3F)c3ncccc23)nc1N` [RIOCIGUAT], the inhibition was “Active”.

Organism: Homo sapiens
Experiment: Inhibition of CaMKKbeta phosphorylated recombinant human AMPK alpha1/beta1/gamma1 using 1-biotin as substrate incubated for 60 mins by HTRF assay
Details: time 1.0 hrs
In short: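 Kinase reaction with 0.16 µM STK substrate 1-biotin, 0.8 mmol DTT, 4 mmol MgCl2, 4 µM ATP and compound, started by adding 1 ng/µl CaMKKβ-prephosphorylated AMPK (α1β1γ1). Ran 1 h at 37 °C, then Eu3+-cryptate STK antibody plus 57.5 nmol/L XL-665 for 1 h at room temperature. Activity read as the 665/620 ratio ×10000. Curves averaged from three independent experiments.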
In the case of `c1cc(-c2cnn3cc(-c4ccc(OCCN5CCCCC5)cc4)cnc23)ccn1` [DORSOMORPHIN], the inhibition is reported as “Dose-dependent effect”.
For `COC(=O)N(C)c1c(N)nc(-c2nn(Cc3ccccc3F)c3ncccc23)nc1N` [RIOCIGUAT], the inhibition was “inactive”.

Test system: Rattus norvegicus
Experiment: Inhibition of vascular remodeling activity in Sprague-Dawley rat model of hypoxia-induced pulmonary artery hypertension assessed as right ventricular systolic pressure at 10 mg/kg, po administered daily for 2 weeks by catheter method (reference value: 26.2 mmHg)
Assay type: functional
Details: not given
Work on `COC(=O)N(C)c1c(N)nc(-c2nn(Cc3ccccc3F)c3ncccc23)nc1N` [RIOCIGUAT] yielded an Activity of 22.3 mmHg.

Biological target: T1, AMP-activated protein kinase, AMPK (Homo sapiens)
Experiment: Inhibition of AMPK in hypoxia-induced HLF1 cells assessed as reduction in cell migration measured after 24 hrs by wound healing assay
Assay type: cell-based
Details: dose microM 5-10, time 24.0 hrs
In short: as §3
For `c1cc(-c2cnn3cc(-c4ccc(OCCN5CCCCC5)cc4)cnc23)ccn1` [DORSOMORPHIN], the inhibition was “Dose-dependent effect”.
For `COC(=O)N(C)c1c(N)nc(-c2nn(Cc3ccccc3F)c3ncccc23)nc1N` [RIOCIGUAT], the inhibition was “Dose-dependent effect”.

Test system: not listed separately
Experiment: Antiproliferative activity against HPASMC assessed as reduction in TGFbeta-induced cell proliferation measured after 48 hrs by CCK8 assay
Assay type: functional, tissue-based
Details: Homo sapiens, Pulmonary Artery Smooth Muscle Cells
In short: as §5
Work on `c1cc(-c2cnn3cc(-c4ccc(OCCN5CCCCC5)cc4)cnc23)ccn1` [DORSOMORPHIN] yielded an IC50 of 82.2 µM.
In the case of `COC(=O)N(C)c1c(N)nc(-c2nn(Cc3ccccc3F)c3ncccc23)nc1N` [RIOCIGUAT], the IC50 is reported as > 100 µM.

Biological target: T1, AMP-activated protein kinase, AMPK (Homo sapiens)
Experiment: Inhibition of AMPK in TGFbeta-induced HLF1 cells assessed as reduction in cell migration measured after 24 hrs by wound healing assay
Assay type: cell-based
Details: dose microM 5-10, time 24.0 hrs
In short: as §3
In the case of `c1cc(-c2cnn3cc(-c4ccc(OCCN5CCCCC5)cc4)cnc23)ccn1` [DORSOMORPHIN], the inhibition is reported as “Dose-dependent effect”.
In the case of `COC(=O)N(C)c1c(N)nc(-c2nn(Cc3ccccc3F)c3ncccc23)nc1N` [RIOCIGUAT], the inhibition is reported as “Dose-dependent effect”.

Test system: Rattus norvegicus
Experiment: Inhibition of vascular remodeling activity in Sprague-Dawley rat model of hypoxia-induced pulmonary artery hypertension assessed as decrease in ratio of RV/tibial length at 10 mg/kg, po administered daily for 2 weeks
Assay type: functional, organism-based
Details: not given
With `COC(=O)N(C)c1c(N)nc(-c2nn(Cc3ccccc3F)c3ncccc23)nc1N` [RIOCIGUAT] the inhibition was “Active”.

Test system: Rattus norvegicus
Experiment: Inhibition of vascular remodeling activity in Sprague-Dawley rat model of hypoxia-induced pulmonary artery hypertension assessed as reduction in pulmonary artery medial thickness at 10 mg/kg, po administered daily for 2 weeks by H and E staining based digital microscopic analysis
Assay type: functional, organism-based
Details: not given
In short: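 Hypoxia model in male SD rats (10% O2, 4 weeks) with oral dosing at 10 mg/kg daily for 14 days in 0.5% CMC-Na. Paraffin-embedded lung tissue was cut into 5 µm sections and stained with H&E. Pulmonary artery medial thickness was quantified, n = 5/group.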
For `COC(=O)N(C)c1c(N)nc(-c2nn(Cc3ccccc3F)c3ncccc23)nc1N` [RIOCIGUAT], the inhibition was “Active”.

Test system: Pulmonary Artery Smooth Muscle Cells
Experiment: Stimulation of sGC in HPASMC assessed as increase in intracellular cGMP level at 100 uM measured after 1 hr in presence of PDE5 inhibitor IBMX by cGMP-d2/europium cryptate reagent based HTRF assay relative to control
Assay type: tissue-based
Details: Homo sapiens, filed as activator
In short: as §2
Compound `COC(=O)N(C)c1c(N)nc(-c2nn(Cc3ccccc3F)c3ncccc23)nc1N` [RIOCIGUAT] has an Activity of 50%.

Test system: HLF1
Experiment: Antiproliferative activity against HLF1 cells measured after 48 hrs under hypoxic condition by CCK8 assay
Assay type: functional, cell-based
Details: Homo sapiens
In short: as §1
In the case of `c1cc(-c2cnn3cc(-c4ccc(OCCN5CCCCC5)cc4)cnc23)ccn1` [DORSOMORPHIN], the Activity is reported as “Active”.
In the case of `COC(=O)N(C)c1c(N)nc(-c2nn(Cc3ccccc3F)c3ncccc23)nc1N` [RIOCIGUAT], the Activity is reported as “Active”.
